Values after ≈ are worked out from the molar mass of the structure shown.
Experiments:
[1] = Antitumor activity against mouse EAC cells assessed as non viable cells after 2 hrs by trypan blue exclusion test; type: functional, cell-based; conditions: Ehrlich
Method in brief: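 EAC cells were aspirated from the ascitic fluid of preinoculated female Swiss albino mice and suspended in medium containing glutamine, fetal calf serum, streptomycin and penicillin. Tubes received compound from DMSO dilutions (0.1 mL, corresponding to 100, 50, 25 or 10 µg) plus 0.1 mL cells and were held at 37 °C for 2 h. Non-viable cells were counted by trypan blue exclusion, and IC50 was read from the survival-versus-concentration curve.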

[2] = Antitumor activity against mouse EAC cells assessed as non viable cells at 25 ug/mL after 2 hrs by trypan blue exclusion test; type: functional, Ehrlich
Method in brief: (§1)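 Cells came from the ascitic fluid of preinoculated female Swiss albino mice and were suspended in medium with glutamine, fetal calf serum and antibiotics. Compound from DMSO dilutions was added as 0.1 mL, equal to the stated µg level, to medium plus 0.1 mL cell suspension (2 × 10^6). After 2 h at 37 °C, the percentage of non-viable cells was counted by trypan blue exclusion.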

[3] = Antitumor activity against mouse EAC cells assessed as non viable cells at 10 ug/mL after 2 hrs by trypan blue exclusion test; type: functional, Ehrlich; method in brief: as §1
[4] = Antitumor activity against mouse EAC cells assessed as non viable cells at 50 ug/mL after 2 hrs by trypan blue exclusion test; type: functional, Ehrlich; method in brief: as §1
[5] = Antitumor activity against mouse EAC cells assessed as non viable cells at 100 ug/mL after 2 hrs by trypan blue exclusion test; type: functional, Ehrlich; method in brief: as §1

| SMILES | IC50 [1] [µg/mL] | Activity [2] [%] | Activity [3] [%] | Activity [4] [%] | Activity [5] [%] |
| --- | --- | --- | --- | --- | --- |
| N#CC1=C(N)N(c2ccc(S(N)(=O)=O)cc2)C2=C(C(=O)CCC2)C1c1cccs1 (stereo not given) | 5 (≈ 11.7 µM) | 80 | 70 | 88 | 100 |
| N#CC1=C(N)N(c2ccc(S(N)(=O)=O)cc2)C2=C(C(=O)CCC2)C1c1c(O)ccc2ccccc12 (stereo not given) | > 100 | 0 | 0 | 5 | 15 |
| COc1ccccc1C1C(C#N)=C(N)N(c2ccc(S(N)(=O)=O)cc2)C2=C1C(=O)CCC2 (stereo not given) | > 100 | 0 | 0 | 0 | 0 |
| N#CC1=C(N)N(c2ccc(S(N)(=O)=O)cc2)C2=C(C(=O)CCC2)C1c1ccc([N+](=O)[O-])cc1 (stereo not given) | 2.5 (≈ 5.37 µM) | 80 | 85 | 95 | 100 |
| N#CC1=C(N)N(c2ccc(S(N)(=O)=O)cc2)C2=C(C(=O)CCC2)C1c1ccccc1 (stereo not given) | > 100 | 30 | 10 | 40 | 40 |
| N#CC1=C(N)N(c2ccc(S(N)(=O)=O)cc2)C2=C(C(=O)CCC2)C1c1ccc(Cl)cc1Cl (stereo not given) | 25 (≈ 51.1 µM) | 50 | 40 | 65 | 95 |
| Cc1ccc(C2C(C#N)=C(N)N(c3ccc(S(N)(=O)=O)cc3)C3=C2C(=O)CCC3)o1 (stereo not given) | > 100 | 10 | 2 | 40 | 45 |
| Cc1ccc(C2C(C#N)=C(N)N(c3ccc(S(N)(=O)=O)cc3)C3=C2C(=O)CCC3)cc1 (stereo not given) | 50 (≈ 115 µM) | 30 | 30 | 50 | 100 |
| COc1ccc(C2C(C#N)=C(N)N(c3ccc(S(N)(=O)=O)cc3)C3=C2C(=O)CCC3)cc1 (stereo not given) | 25 (≈ 55.5 µM) | 50 | 30 | 90 | 100 |
| N#CC1=C(N)N(c2ccc(S(N)(=O)=O)cc2)C2=C(C(=O)CCC2)C1/C=C/c1ccccc1 (stereo not given) | > 100 | 10 | 2 | 40 | 45 |
| COc1cccc2c1C(=O)c1c(O)c3c(c(O)c1C2=O)C[C@@](O)(C(=O)CO)C[C@@H]3O[C@H]1C[C@H](N)[C@H](O)[C@H](C)O1 [DOXORUBICIN] | 37.5 (≈ 69 µM) | 39 | 20 | 60 | 100 |
| COc1ccc(C2C(C#N)=C(N)N(c3ccc(S(N)(=O)=O)cc3)C3=C2C(=O)CCC3)c2ccccc12 (stereo not given) | 70 (≈ 140 µM) | 10 | 10 | 30 | 90 |
| N#CC1=C(N)N(c2ccc(S(N)(=O)=O)cc2)C2=C(C(=O)CCC2)C1c1cccc([N+](=O)[O-])c1 (stereo not given) | 25 (≈ 53.7 µM) | 50 | 42 | 73 | 71 |
| N#CC1=C(N)N(c2ccc(S(N)(=O)=O)cc2)C2=C(C(=O)CCC2)C1c1ccc(O)cc1 (stereo not given) | 3 (≈ 6.87 µM) | 95 | 90 | 100 | 100 |
| CCOc1cc(C2C(C#N)=C(N)N(c3ccc(S(N)(=O)=O)cc3)C3=C2C(=O)CCC3)ccc1OC (stereo not given) | 10 (≈ 20.2 µM) | 60 | 50 | 70 | 100 |
| COc1cc(OC)c(C2C(C#N)=C(N)N(c3ccc(S(N)(=O)=O)cc3)C3=C2C(=O)CCC3)cc1OC (stereo not given) | 12 (≈ 23.5 µM) | 72 | 40 | 100 | 100 |
| COc1ccc2ccccc2c1C1C(C#N)=C(N)N(c2ccc(S(N)(=O)=O)cc2)C2=C1C(=O)CCC2 (stereo not given) | 12.5 (≈ 25 µM) | 62 | 40 | 70 | 80 |
| N#CC1=C(N)N(c2ccc(S(N)(=O)=O)cc2)C2=C(C(=O)CCC2)C1c1ccco1 (stereo not given) | > 100 | 0 | 0 | 5 | 10 |
| COc1cc(C2C(C#N)=C(N)N(c3ccc(S(N)(=O)=O)cc3)C3=C2C(=O)CCC3)ccc1O (stereo not given) | 25 (≈ 53.6 µM) | 50 | 0 | 90 | 100 |

Source: ChEMBL document CHEMBL1157869, “Discovering some novel tetrahydroquinoline derivatives bearing the biologically active sulfonamide moiety as a new class of antitumor agents” (Eur J Med Chem, 2010)
